This is a sample that favours compounds with a hit; in the whole collection about 2.6% have one here.
HCV core dimer: blocks dimerization of HCV core protein. 300,000 compounds, 0.33% hits. AID 1899. inhibition, % at 5 µM. TR-FRET GST/Flag-core106 dimerization, 1536-well;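 active = inhibition above the mean of all tested compounds plus 3 SD, set per screening campaign, cut at about 45% in these data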
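System: GST-tagged and Flag-tagged HCV core protein residues 1-106 / Input: core106 proteins, GST 13.5 nM and Flag 17 nM / Buffer or medium: KF-containing HEPES buffer, pH 7.45, DTT, CHAPS, BSA / Probe or stimulus: Eu-anti-GST and XL665-anti-Flag labelled anti-tag antibodies / Schedule: 4 h, 22.5 °C incubation / Technique: TR-FRET 671 and 617 nm emission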
rCAG binder: molecules binding r(CAG) RNA repeats. r(CAG) RNA repeat, TO-PRO-1 dye displacement fluorescence. inhibition, % at 3 µM. 370,000 compounds, 1.3% hits. AID 651821;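 active = inhibition above the plate cutoff, the mean of all test compounds on that plate plus 3 SD, cut at about 35% in these data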;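 also: 0% = DMSO alone and 100% = 100 µM mitoxantrone as full dye displacement; higher means more dye released from RNA so lower well fluorescence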
ABHD5 PLIN5 PPI: ABHD5-PLIN5 protein interaction inhibition; Q00G26+Q8WTS1; Split G. princeps luciferase complementation, luminescence, 4 h; inhibition, % at 4 µM; 360,000 compounds, 0.78% hits; AID 602281;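 active = inhibition above the mean inhibition across every tested compound plus 3 SD, cut at about 22% in these data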;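 also: 0% = DMSO only wells and the 100% control is not disclosed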
Target sequence (Q00G26 whole entry, looked up): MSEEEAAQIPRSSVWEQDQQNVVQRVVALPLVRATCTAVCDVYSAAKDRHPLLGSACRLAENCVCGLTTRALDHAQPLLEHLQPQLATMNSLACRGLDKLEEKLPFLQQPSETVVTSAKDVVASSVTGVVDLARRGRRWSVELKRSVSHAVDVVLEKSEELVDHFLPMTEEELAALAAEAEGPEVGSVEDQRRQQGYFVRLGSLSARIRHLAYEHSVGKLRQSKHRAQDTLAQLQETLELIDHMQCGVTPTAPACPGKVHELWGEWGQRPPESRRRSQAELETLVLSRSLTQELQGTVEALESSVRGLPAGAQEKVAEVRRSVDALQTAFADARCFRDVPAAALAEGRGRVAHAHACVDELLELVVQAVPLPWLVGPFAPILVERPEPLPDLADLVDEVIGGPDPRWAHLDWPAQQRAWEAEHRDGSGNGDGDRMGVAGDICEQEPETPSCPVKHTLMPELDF
Target sequence (Q8WTS1 whole entry, looked up): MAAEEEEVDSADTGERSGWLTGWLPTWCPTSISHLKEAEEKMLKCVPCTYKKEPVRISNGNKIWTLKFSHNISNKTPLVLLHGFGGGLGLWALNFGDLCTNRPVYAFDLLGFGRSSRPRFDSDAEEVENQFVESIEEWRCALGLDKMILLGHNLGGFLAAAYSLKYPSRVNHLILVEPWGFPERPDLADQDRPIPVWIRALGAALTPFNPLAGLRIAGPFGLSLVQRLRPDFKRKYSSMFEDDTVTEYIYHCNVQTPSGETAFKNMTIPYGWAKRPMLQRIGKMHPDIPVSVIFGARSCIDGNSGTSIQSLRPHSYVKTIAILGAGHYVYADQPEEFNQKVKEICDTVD
NadD block: NadD (S. aureus) enzyme inhibition. inhibition, % at 20 µM. purified NadD enzyme, colorimetric absorbance read-out. 360,000 compounds, 0.78% hits; in the data active = inhibition above about 26%
rCAG binder conf: r(CAG) RNA repeat binding, confirmation; TO-PRO-1 dye displacement fluorescence; 4,300 compounds, 70% hits; shares compounds with rCAG binder; inhibition, % at 3 µM;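 active = inhibition above a per-plate cutoff, the mean inhibition of sample wells plus 3 SD, cut at about 35% in these data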;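 also: loss of TO-PRO-1 fluorescence as compound displaces dye from 1x1 AA loop RNA; 0% = DMSO only wells and 100% = 100 µM mitoxantrone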
dCAG dye counter: disrupts DNA CAG TO-PRO-1 complex, flagging rCAG hits. shares compounds with rCAG binder. d(CAG) DNA oligo TO-PRO-1 dye displacement, fluorescence. inhibition, % at 3 µM. 4,300 compounds, 94% hits;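 active = inhibition above its plate's cutoff, the mean test-well inhibition plus 3 SD, cut at about 4.8% in these data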;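 also: 0% = DNA dye mix with DMSO and 100% = 100 µM mitoxantrone; hits displace the dye from DNA and so lower well fluorescence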
The depositor's hits bear a star; · = no result shown.

SMILES	HCV core dimer	rCAG binder	ABHD5 PLIN5 PPI	NadD block	rCAG binder conf	dCAG dye counter
CC(C)(C)c1ccc(CC(=O)N2CCC2(C)C(=O)NS(=O)(=O)c2ccc(Cl)s2)cc1 (configuration not stated)	·	61.7*	-6.7	-2.5	61.3*	23.6*
CCOc1cc(Br)cc(/C=C2\SC(=Nc3ccccc3)NC2=O)c1O	9.5	67.3*	5.2	36.2*	82.5*	47.3*
CCc1nc2c(OCC(=O)c3ccc(Cl)cc3Cl)cccn2c1N(C=O)Cc1ccccc1	·	9.4	3.5	15.1	·	·
CCCCc1ccc(S(=O)(=O)NC(=O)C2(C)CCN2C(=O)C/C=C/c2ccccc2)cc1 (configuration not stated)	·	57.5*	3.5	-1.8	54.9*	17.9*
CCCCCCCCN1C(=O)[C@@H](CC(=O)NCc2cccc(C(F)(F)F)c2)C[C@@]2(C(=O)OC)C1=C[C@H](C(C)(C)C)O[C@@H]2C	·	-0.5	·	·	·	·
O=C(O)Cn1cc(/C=C2/SC(=O)N(CC(=O)N3CCCCCC3)C2=O)c2ccccc21	-2.3	40.3*	·	·	36.9*	10.4*
O=C(Nc1nnc(SCc2ccc(F)cc2)s1)C1CC(=O)N(c2ccc3c(c2)OCCO3)C1 (configuration not stated)	15.7	5.1	-1.9	4.3	·	·
Cc1ccccc1S(=O)(=O)N(C)C[C@H]1OCc2cnnn2CCCC(=O)N([C@H](C)CO)C[C@@H]1C	·	1.0	·	·	·	·
Cc1sc2nc3c(SC(C)C(=O)O)cc(C(=O)c4ccccc4O)cn3c(=O)c2c1C (configuration not stated)	17.6	76.6*	2.0	18.2	84.9*	61.5*
O=S(=O)(Nc1nc2ccc(S(=O)(=O)N3CCCC3)cc2s1)c1ccc(F)cc1	16.9	68.5*	0.4	23.4	52.4*	20.3*
CCC1=NN2C(=N)/C(=C\c3ccc(SCc4ccco4)o3)C(=O)N=C2S1	13.8	65.0*	3.1	19.0	55.6*	20.3*
CCS(=O)(=O)c1ccc(O)c(NC(=O)c2ccc(S(=O)(=O)N3CCCCCC3)cc2)c1	·	36.8*	7.4	-3.1	46.4*	10.9*
CC(=O)N[C@@H]1C[C@@H]2O[C@@H](CO)CC[C@@H]2O[C@@H]1CCc1ccc(C#CC2(O)CCCC2)cc1	·	-2.8	·	·	·	·
COc1ccc(/C=C/C(=O)c2ccccc2O)cc1	-0.4	·	18.8	-9.2	·	·
Cc1ccccc1S(=O)(=O)NC(=O)C1(C)CCN1C(=O)CCc1ccc(Cl)cc1Cl (configuration not stated)	·	43.7*	-2.8	-6.9	33.2	6.1*
CCCN1CCS(=O)(=O)N(Cc2cn(Cc3ccc(C)cc3)nn2)C(C(=O)OC)C1 (configuration not stated)	·	1.6	·	·	·	·
COC(=O)C[C@H]1C=C[C@H](NC(=O)C2CCOCC2)[C@@H](CO)O1	·	3.4	7.0	·	·	·
CCCCc1ccc(S(=O)(=O)NC(=O)C2(C)CCN2C(=O)Cc2ccccc2)cc1 (configuration not stated)	·	39.3*	-9.6	-0.7	29.5	4.8*
CCCCCCCCCn1c2c(c(=N)c3c1CCC3)CCCC2	·	·	10.7	11.9	·	·
O=C1NC(c2ccccc2)(c2ccccc2)C(=O)N1CNc1ccccn1	·	1.4	·	·	·	·
O=[N+]([O-])c1ccc(C=NNC(=S)Nc2ccc(F)cc2)cc1	·	5.3	-4.7	1.3	·	·
O=C1CC(Nc2ccc(N3CCOCC3)cc2)C(=O)N1c1ccccc1 (configuration not stated)	3.3	·	-0.2	-3.5	·	·
O=C(Nc1ccc(C(=O)O)cc1)/C(=C\c1ccc([N+](=O)[O-])cc1)NC(=O)c1ccc(Br)cc1	4.9	43.8*	-0.9	0.3	25.6	7.0*
CCOC(=O)c1c(-c2ccco2)csc1N	0.2	14.2	-10.8	-3.4	·	·
CC(OC(=O)c1ccc(NS(=O)(=O)c2ccc3[nH]c(=O)[nH]c3c2)cc1)C(=O)Nc1ccc(Cl)cc1 (configuration not stated)	6.0	42.8*	-3.8	6.9	27.6	12.7*
Cc1ccc(O)c(-c2cc(C(=O)Nc3ccc(S(=O)(=O)Nc4nc(C)cc(C)n4)cc3)[nH]n2)c1	-7.0	55.0*	14.2	15.3	40.4*	11.7*
Oc1ccc(C[C@@H](CN2CCC[C@@H]2CN2C(=S)NC[C@@H]2Cc2ccccc2)N2C[C@H](Cc3ccccc3)N(CCc3ccccc3)C2=S)cc1	·	12.7	10.7	20.4	·	·
S=c1[nH]nc(COc2ccccc2)n1/N=C/c1ccc(Br)s1	-2.7	43.8*	-12.3	7.1	32.8	8.1*
